Key:
PDX283 tumors [1] = experiment: pharmacodynamics in PDX283 tumors; type: in vivo, NOD/SCID mice; conditions: CA3-treated mice, qRT-PCR
PDX283 tumors [2] = experiment: PDX283 xenograft tumor growth; type: in vivo, NOD/SCID mice; conditions: 1 mg/kg/mouse intraperitoneal 3 times per week for 3 weeks
Outline: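 Female NOD/SCID mice aged 6–8 weeks carried flank implants of the human CCA tumor. Dosing began once tumors were palpable (>25 mm³). Tumor growth was followed.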

[3] = system: CCA patient-derived xenografts; conditions: cited from earlier work
cells from PDX283 = experiment: viability of cells isolated from PDX283 tumor, in vitro; type: cell-based, human; conditions: concentrations up to 16 μM
HuCCT-1 reporter cells = experiment: luminescent reporter of TEAD-dependent transcription; type: cell-based

Compound: O=S(=O)(c1ccc2c(c1)C(=NO)c1cc(S(=O)(=O)N3CCCCC3)ccc1-2)N1CCCCC1 [CA3]
- YAP target gene expression in tumors (PDX283 tumors [1]): Inhibition
- growth of PDX283 tumors (PDX283 tumors [2]): significantly decreased

Compound: Cc1nc(Nc2ncc(C(=O)Nc3c(C)cccc3Cl)s2)cc(N2CCN(CCO)CC2)n1 [dasatinib]
- in vivo growth of CCA patient-derived xenografts [3]: inhibited

Compound: CCN1C(=O)N(c2c(F)c(OC)cc(OC)c2F)Cc2cnc3[nH]c(CN4CCOCC4)cc3c21 [pemigatinib]
- sensitivity of PDX283 cells (cells from PDX283): resistance

Compound: Verteporfin
- global TEAD-dependent transcription (HuCCT-1 reporter cells): decreased

Source: article PMC11410293 (Journal of hepatology, 2022)
